# Reference: ChEMBL document CHEMBL5370545 (Eur J Med Chem, 2023)
# How the values were obtained:
# HT-29 = test: Cytotoxicity against human HT-29 cells expressing heterozygous BRAF V600E mutant assessed as cell growth measured after 7 days of treatment by crystal violet assay; type: functional, cell-based; conditions: HT-29, 168 h
# Procedure, shortened: (§1)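 Cells seeded in 12-well plates: 8505C at 3 × 10^3, C32 at 10^4, HT29 at 5 × 10^3. Treated 24 h later with a dose series or DMSO vehicle for 7 days. Fixed in 4% PFA and stained with 0.1% crystal violet in 20% methanol. Destained with 10% acetic acid and read at 590 nm. Normalised to vehicle; mean ± SEM of three independent experiments.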
# 8505C = test: Cytotoxicity against human 8505C cells expressing homozygous BRAF V600E mutant assessed as cell growth measured after 7 days of treatment by crystal violet assay; type: functional, cell-based; conditions: 168 h; procedure, shortened: as §1
# [1] = Cytotoxicity against human cells expressing heterozygous BRAF V600E mutant assessed as cell growth measured after 7 days of treatment by crystal violet assay; conditions: 168 h
# C32 = test: Cytotoxicity against human C32 cells expressing heterozygous BRAF V600E mutant assessed as cell growth measured after 7 days of treatment by crystal violet assay; type: functional, cell-based; conditions: C32, 168 h; procedure, shortened: as §1
# [2] = Drug uptake in human A-375 cells harboring BRAF V600E mutant assessed as fluorescent signal at cytoplasm at 0.5 uM measured after 48 hrs by fluorescence microscopy; type: ADME, cell-based; conditions: a-375, 48 h
# Procedure, shortened: (§2)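 A375 and HeLa cells seeded at 3 × 10^4 and treated 24 h later with 0.5 µM compound or DMSO vehicle for 48 h. Washed with PBS, fixed in 4% formaldehyde for 10 min at room temperature, and stained with DAPI and phalloidin. Cy5 signal imaged by inverted fluorescence microscopy.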
# [3] = test system: Serine/threonine-protein kinase B-raf (Homo sapiens), P15056 [V600E]; test: Displacement of Vemurafenib from BRAF V600E mutant in human WM278 cells assessed as increase in cyno-fluorescence measured after 90 mins by flow cytometry based displacement assay; type: cell-based
# Procedure, shortened: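 Without washing, the Cy5 probe was added at 0, 0.05, 0.2, 1 and 2 µM for 90 min more. Cells were washed three times with medium (15 min each), imaged live, detached, and cell-associated Cy5 fluorescence was quantified by flow cytometry.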
# [4] = Stability of compound in foetal bovine serum at 100 uM measured for 2 to 48 hrs by reverse phase HPLC chromatographic analysis; type: ADME, cell-free, Bos taurus; conditions: cattle, time 2-48 hrs
# Procedure, shortened: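 Held at 100 µM in foetal bovine serum at 37 °C for up to 48 h (2–48 h). Each aliquot diluted 1:10 in pH 7.4 culture medium before RP-HPLC with a 35 min 0.1% TFA water/acetonitrile gradient. Chromatographic profile monitored.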
# [5] = Chemical stability of compound in cell culture medium at 100 uM at acidic pH measured for 2 to 48 hrs by reverse phase HPLC chromatographic analysis; type: physicochemical; conditions: time 2-48 hrs
# Procedure, shortened: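 Incubated at 100 µM, 37 °C, in phenol red-free DMEM High Glucose at pH 5, 7.4 or 8 for up to 48 h (2–48 h). Aliquots taken at each time point and analysed by RP-HPLC with a 35 min 0.1% TFA water/acetonitrile gradient. Chromatographic profile and 640/330 nm peak-area ratio followed.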
# [6] = target: Serine/threonine-protein kinase B-raf (Homo sapiens, UniProt P15056, V600E); test: biochemical
# [7] = Drug uptake in human Hela cells assessed as fluorescent signal at 0.5 uM measured after 48 hrs by fluorescence microscopy; type: ADME, cell-based; procedure, shortened: as §2
# Serine/threonine-protein kinase B-raf, sequence (P15056 2-766 V600E limits assumed): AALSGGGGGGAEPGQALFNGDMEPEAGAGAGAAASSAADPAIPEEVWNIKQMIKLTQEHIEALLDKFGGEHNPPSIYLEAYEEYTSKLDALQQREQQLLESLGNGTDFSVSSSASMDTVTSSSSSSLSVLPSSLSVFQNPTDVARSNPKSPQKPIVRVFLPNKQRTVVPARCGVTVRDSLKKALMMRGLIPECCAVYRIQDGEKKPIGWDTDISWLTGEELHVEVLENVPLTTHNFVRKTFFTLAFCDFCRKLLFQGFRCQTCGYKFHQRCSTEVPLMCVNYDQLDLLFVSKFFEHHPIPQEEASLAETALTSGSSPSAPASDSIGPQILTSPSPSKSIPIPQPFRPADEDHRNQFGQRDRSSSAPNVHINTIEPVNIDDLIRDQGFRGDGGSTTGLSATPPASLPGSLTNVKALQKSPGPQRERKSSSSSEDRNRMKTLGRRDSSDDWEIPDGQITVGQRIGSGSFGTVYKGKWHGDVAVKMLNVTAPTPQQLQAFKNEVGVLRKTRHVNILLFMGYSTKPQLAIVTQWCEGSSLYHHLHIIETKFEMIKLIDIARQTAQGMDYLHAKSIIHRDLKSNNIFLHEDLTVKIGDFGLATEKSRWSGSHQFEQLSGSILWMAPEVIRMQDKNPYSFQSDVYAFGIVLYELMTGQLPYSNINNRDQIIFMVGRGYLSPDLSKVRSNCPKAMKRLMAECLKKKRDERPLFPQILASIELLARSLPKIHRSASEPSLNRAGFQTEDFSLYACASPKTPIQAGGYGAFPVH
# Serine/threonine-protein kinase B-raf (Homo sapiens), P15056 [V600E], sequence (P15056 whole entry V600E): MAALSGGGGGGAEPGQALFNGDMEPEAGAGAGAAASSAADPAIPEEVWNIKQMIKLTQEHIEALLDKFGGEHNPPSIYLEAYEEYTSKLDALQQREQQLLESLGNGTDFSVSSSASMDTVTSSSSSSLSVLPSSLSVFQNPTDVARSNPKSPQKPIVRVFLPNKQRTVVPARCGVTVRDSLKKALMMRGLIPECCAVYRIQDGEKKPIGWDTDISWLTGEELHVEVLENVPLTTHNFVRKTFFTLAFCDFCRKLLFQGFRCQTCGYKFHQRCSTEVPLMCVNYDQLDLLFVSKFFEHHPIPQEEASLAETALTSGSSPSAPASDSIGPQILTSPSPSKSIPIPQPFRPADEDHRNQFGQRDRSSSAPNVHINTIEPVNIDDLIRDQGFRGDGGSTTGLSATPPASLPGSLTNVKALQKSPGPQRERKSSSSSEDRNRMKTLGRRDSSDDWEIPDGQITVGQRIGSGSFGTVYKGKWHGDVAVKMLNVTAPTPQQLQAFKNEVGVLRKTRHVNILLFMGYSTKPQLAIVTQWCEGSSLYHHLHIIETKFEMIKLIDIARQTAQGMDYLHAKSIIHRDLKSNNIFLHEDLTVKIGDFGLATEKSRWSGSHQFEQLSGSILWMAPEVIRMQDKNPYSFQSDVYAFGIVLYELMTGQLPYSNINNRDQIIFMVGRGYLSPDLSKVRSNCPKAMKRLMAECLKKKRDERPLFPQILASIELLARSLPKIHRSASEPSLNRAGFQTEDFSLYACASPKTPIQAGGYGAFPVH
Drug uptake [2],Activity [3],Stability [4],Stability [5],Kd [6],Drug uptake [7],SMILES,IC50 (HT-29),IC50 (8505C),IC50 [1],IC50 (C32)
,,,,,,CCCS(=O)(=O)Nc1ccc(F)c(C(=O)c2c[nH]c3ncc(-c4ccc(N)cc4)cc23)c1F,27 nM,620 nM,15 nM,12 nM
,,,,,,CCCS(=O)(=O)Nc1ccc(F)c(C(=O)c2c[nH]c3ncc(-c4ccc(Cl)cc4)cc23)c1F [VEMURAFENIB],49 nM,2940 nM,150 nM,84 nM
Active,Dose-Dependent Effect,Stable,Unstable,13 nM,Not Active,CCCS(=O)(=O)Nc1ccc(F)c(C(=O)c2c[nH]c3ncc(-c4ccc(NC(=O)COCCOCCNC(=O)CCCCC[N+]5=C(/C=C/C=C/C=C6\N(C)c7ccccc7C6(C)C)C(C)(C)c6ccccc65)cc4)cc23)c1F.O=C([O-])C(F)(F)F,340 nM,2500 nM,570 nM,630 nM
